Columns and labels:
[1] = molecular target: Tyrosine-protein kinase FRK (Homo sapiens) (UniProt P42685); test: Inhibition of PTK5 (unknown origin) at 1 uM by mobility shift microfluidics platform based assay relative to control
[2] = molecular target: Inhibitor of nuclear factor kappa-B kinase subunit beta (Homo sapiens) (UniProt O14920); test: Inhibition of IKK-beta (unknown origin) at 1 uM by mobility shift microfluidics platform based assay relative to control
[3] = molecular target: Serine/threonine-protein kinase pim-2 (Homo sapiens) (UniProt Q9P1W9); test: Inhibition of PIM2 (unknown origin) at 1 uM by mobility shift microfluidics platform based assay relative to control
Sequence of Serine/threonine-protein kinase pim-2 (Homo sapiens) (Q9P1W9 whole entry, looked up): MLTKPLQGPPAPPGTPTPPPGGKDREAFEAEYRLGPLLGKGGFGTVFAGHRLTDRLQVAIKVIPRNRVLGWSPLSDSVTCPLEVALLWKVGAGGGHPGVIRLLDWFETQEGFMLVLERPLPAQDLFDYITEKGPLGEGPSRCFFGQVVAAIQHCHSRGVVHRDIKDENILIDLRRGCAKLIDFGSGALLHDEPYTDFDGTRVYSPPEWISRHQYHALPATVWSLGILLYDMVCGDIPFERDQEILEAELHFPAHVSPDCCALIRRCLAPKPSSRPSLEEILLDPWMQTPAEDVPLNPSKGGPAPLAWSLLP

[4] = Apparent permeability from basolateral to apical side in human Caco2 cells in absence of P-gp inhibitor by LC-MS/MS analysis; type: ADME, cell-based; settings: Caco-2
Method in brief: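 Caco-2 monolayer permeability, measured apical-to-basolateral and basolateral-to-apical. Compound concentrations were quantified by LC-MS/MS, and apparent permeability coefficients (Papp, cm/s) were calculated from them.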

[5] = molecular target: Serine/threonine-protein kinase PAK 3 (Homo sapiens) (UniProt O75914); test: Inhibition of PAK3 (unknown origin) at 1 uM by mobility shift microfluidics platform based assay relative to control
[6] = molecular target: Serine/threonine-protein kinase SIK1 (Homo sapiens) (UniProt P57059); test: Inhibition of SIK (unknown origin) at 1 uM by mobility shift microfluidics platform based assay relative to control
[7] = molecular target: MAP/microtubule affinity-regulating kinase 4 (Homo sapiens) (UniProt Q96L34); test: Inhibition of MARK4 (unknown origin) at 1 uM by mobility shift microfluidics platform based assay relative to control
[8] = molecular target: Serine/threonine-protein kinase B-raf (Homo sapiens, UniProt P15056, V600E); test: Inhibition of full length FLAG-tagged BRAF V600E mutant (unknown origin) expressed in HEK293 cells assessed as decrease in MEK phosphorylation by immunoblotting assay; type: cell-based
Sequence of Serine/threonine-protein kinase B-raf (P15056 2-766 V600E limits assumed): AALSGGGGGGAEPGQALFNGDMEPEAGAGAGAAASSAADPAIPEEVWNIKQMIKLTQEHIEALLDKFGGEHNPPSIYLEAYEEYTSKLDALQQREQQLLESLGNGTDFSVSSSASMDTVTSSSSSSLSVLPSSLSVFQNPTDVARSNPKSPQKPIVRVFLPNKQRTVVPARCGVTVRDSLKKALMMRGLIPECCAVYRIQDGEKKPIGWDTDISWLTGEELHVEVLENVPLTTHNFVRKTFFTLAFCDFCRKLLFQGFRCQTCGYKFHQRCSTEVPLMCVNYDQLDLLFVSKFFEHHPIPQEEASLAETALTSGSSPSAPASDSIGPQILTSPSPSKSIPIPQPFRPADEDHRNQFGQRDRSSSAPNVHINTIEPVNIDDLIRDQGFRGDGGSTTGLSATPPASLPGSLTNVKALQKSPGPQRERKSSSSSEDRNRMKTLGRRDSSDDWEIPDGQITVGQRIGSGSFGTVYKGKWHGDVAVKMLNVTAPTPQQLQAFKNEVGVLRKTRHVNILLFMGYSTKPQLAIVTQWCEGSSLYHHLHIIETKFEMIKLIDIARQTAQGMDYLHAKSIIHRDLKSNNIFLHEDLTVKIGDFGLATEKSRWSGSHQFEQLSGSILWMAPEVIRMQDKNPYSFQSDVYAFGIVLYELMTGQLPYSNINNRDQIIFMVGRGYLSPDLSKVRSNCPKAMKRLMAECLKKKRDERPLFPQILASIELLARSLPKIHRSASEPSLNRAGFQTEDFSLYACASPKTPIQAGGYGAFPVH

[9] = molecular target: Phosphorylase b kinase gamma catalytic chain, skeletal muscle/heart isoform (Homo sapiens) (UniProt Q16816); test: Inhibition of PHK-gamma1 (unknown origin) at 1 uM by mobility shift microfluidics platform based assay relative to control
Sequence of Phosphorylase b kinase gamma catalytic chain, skeletal muscle/heart isoform (Homo sapiens) (Q16816 whole entry, looked up, canonical isoform): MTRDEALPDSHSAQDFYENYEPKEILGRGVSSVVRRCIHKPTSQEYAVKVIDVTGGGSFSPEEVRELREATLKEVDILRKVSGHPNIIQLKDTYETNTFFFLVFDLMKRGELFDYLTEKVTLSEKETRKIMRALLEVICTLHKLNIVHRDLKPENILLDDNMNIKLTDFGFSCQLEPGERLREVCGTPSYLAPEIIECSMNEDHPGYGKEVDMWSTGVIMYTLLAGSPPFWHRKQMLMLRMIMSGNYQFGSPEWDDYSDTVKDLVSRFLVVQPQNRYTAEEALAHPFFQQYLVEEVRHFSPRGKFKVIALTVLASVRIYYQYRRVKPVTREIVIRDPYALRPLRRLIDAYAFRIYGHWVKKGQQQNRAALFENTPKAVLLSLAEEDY

[10] = molecular target: Mitogen-activated protein kinase 9 (Homo sapiens) (UniProt P45984); test: Inhibition of JNK2 (unknown origin) at 1 uM by mobility shift microfluidics platform based assay relative to control
Sequence of Mitogen-activated protein kinase 9 (Homo sapiens) (P45984 whole entry, looked up): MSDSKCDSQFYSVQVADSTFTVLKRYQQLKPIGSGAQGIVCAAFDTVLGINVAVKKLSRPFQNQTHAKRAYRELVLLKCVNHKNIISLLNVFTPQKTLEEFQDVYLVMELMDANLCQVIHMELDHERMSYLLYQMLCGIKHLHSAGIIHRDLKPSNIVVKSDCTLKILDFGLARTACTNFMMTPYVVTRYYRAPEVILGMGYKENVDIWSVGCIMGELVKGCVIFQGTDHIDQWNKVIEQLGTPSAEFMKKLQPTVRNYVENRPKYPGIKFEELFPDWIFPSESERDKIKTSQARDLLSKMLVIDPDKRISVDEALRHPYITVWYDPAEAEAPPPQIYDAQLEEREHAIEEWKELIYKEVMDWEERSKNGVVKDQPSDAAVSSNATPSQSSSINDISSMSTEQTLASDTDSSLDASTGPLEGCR

[11] = molecular target: Protein kinase C iota type (Homo sapiens) (UniProt P41743); test: Inhibition of PKC-iota (unknown origin) at 1 uM by mobility shift microfluidics platform based assay relative to control
Sequence of Protein kinase C iota type (Homo sapiens) (P41743 whole entry): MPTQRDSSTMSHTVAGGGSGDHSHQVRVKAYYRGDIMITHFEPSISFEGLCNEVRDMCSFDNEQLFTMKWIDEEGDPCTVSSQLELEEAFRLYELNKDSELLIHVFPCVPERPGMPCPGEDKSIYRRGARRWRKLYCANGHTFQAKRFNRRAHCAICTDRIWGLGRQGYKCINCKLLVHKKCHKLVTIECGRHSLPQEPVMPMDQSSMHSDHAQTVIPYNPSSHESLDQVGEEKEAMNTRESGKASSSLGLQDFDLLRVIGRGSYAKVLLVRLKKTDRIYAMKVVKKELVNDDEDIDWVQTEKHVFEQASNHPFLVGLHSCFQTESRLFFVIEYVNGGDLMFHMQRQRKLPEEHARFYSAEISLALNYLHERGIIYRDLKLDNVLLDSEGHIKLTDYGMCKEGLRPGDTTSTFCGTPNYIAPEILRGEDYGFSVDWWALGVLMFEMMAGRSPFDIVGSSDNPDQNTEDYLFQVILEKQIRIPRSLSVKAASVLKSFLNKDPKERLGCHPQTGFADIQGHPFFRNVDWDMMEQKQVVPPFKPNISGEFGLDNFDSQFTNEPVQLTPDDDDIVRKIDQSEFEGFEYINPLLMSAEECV

[12] = molecular target: Macrophage colony-stimulating factor 1 receptor (Homo sapiens) (UniProt P07333); test: Inhibition of FMS (unknown origin) at 1 uM by mobility shift microfluidics platform based assay relative to control
[13] = molecular target: Tyrosine-protein kinase JAK2 (Homo sapiens) (UniProt O60674); test: Inhibition of JAK2 (unknown origin) at 1 uM by mobility shift microfluidics platform based assay relative to control
[14] = molecular target: Aurora kinase A (Homo sapiens) (UniProt O14965); test: Inhibition of AURORA-A (unknown origin) at 1 uM by mobility shift microfluidics platform based assay relative to control
[15] = molecular target: Mitogen-activated protein kinase kinase kinase kinase 2 (Homo sapiens) (UniProt Q12851); test: Inhibition of MAP4K2 (unknown origin) at 1 uM by mobility shift microfluidics platform based assay relative to control
[16] = molecular target: Cyclin-T1/Cyclin-dependent-like kinase 5 (Homo sapiens) (UniProt Q00535+O60563); test: Inhibition of CDK5/cyclin T1 (unknown origin) at 1 uM by mobility shift microfluidics platform based assay relative to control; type: protein-complex assay
[17] = molecular target: Calcium/calmodulin-dependent protein kinase type IV (Homo sapiens) (UniProt Q16566); test: Inhibition of CAMK4 (unknown origin) at 1 uM by mobility shift microfluidics platform based assay relative to control
[18] = molecular target: Homeodomain-interacting protein kinase 1 (Homo sapiens) (UniProt Q86Z02); test: Inhibition of HIPK1 (unknown origin) at 1 uM by mobility shift microfluidics platform based assay relative to control
Sequence of Homeodomain-interacting protein kinase 1 (Homo sapiens) (Q86Z02 whole entry, looked up): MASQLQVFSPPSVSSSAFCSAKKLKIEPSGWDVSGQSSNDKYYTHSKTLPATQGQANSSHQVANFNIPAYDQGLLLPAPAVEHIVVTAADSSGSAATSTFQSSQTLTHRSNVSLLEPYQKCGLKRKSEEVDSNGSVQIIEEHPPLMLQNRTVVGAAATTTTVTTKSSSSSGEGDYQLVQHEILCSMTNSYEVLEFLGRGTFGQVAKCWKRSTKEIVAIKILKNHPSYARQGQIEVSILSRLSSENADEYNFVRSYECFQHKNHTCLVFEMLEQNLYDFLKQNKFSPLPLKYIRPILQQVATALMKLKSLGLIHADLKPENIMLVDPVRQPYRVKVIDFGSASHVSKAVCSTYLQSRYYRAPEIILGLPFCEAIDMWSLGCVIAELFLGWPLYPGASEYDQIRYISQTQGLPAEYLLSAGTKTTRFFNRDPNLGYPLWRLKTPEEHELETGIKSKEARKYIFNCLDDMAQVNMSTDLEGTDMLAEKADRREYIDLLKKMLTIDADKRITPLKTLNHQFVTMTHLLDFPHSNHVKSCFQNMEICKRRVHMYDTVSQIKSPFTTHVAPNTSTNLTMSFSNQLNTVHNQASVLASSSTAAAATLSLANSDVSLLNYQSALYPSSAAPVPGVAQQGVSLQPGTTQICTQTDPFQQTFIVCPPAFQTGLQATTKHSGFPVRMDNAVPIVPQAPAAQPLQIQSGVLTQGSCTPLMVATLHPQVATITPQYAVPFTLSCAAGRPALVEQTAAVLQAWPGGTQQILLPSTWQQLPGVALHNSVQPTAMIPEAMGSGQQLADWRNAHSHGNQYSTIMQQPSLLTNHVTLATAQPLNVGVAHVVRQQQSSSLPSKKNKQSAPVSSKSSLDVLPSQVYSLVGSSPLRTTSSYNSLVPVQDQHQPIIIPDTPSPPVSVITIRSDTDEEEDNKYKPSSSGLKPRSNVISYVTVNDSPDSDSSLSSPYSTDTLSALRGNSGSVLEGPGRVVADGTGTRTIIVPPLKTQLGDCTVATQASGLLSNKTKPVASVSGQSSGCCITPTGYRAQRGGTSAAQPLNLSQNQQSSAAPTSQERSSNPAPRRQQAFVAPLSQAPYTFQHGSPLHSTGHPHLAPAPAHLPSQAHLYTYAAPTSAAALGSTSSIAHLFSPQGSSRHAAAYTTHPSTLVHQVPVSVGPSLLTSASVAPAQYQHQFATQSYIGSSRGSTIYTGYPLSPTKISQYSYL

[19] = molecular target: Tyrosine-protein kinase JAK3 (Homo sapiens) (UniProt P52333); test: Inhibition of JAK3 (unknown origin) at 1 uM by mobility shift microfluidics platform based assay relative to control
[20] = molecular target: Angiopoietin-1 receptor (Homo sapiens) (UniProt Q02763); test: Inhibition of TIE2 (unknown origin) at 1 uM by mobility shift microfluidics platform based assay relative to control
[21] = molecular target: NT-3 growth factor receptor (Homo sapiens) (UniProt Q16288); test: Inhibition of TRKC (unknown origin) at 1 uM by mobility shift microfluidics platform based assay relative to control
[22] = molecular target: Mitogen-activated protein kinase 3 (Homo sapiens) (UniProt P27361); test: Inhibition of MAPK3 (unknown origin) at 1 uM by mobility shift microfluidics platform based assay relative to control
[23] = molecular target: Tyrosine-protein kinase ABL2 (Homo sapiens) (UniProt P42684); test: Inhibition of ARG (unknown origin) at 1 uM by mobility shift microfluidics platform based assay relative to control
[24] = molecular target: Tyrosine-protein kinase ABL1 (Homo sapiens, UniProt P00519); test: Inhibition of ABL1 (unknown origin) at 1 uM by mobility shift microfluidics platform based assay relative to control
[25] = molecular target: Inhibitor of nuclear factor kappa-B kinase subunit alpha (Homo sapiens) (UniProt O15111); test: Inhibition of IKK-alpha (unknown origin) at 1 uM by mobility shift microfluidics platform based assay relative to control
[26] = molecular target: MAP kinase-interacting serine/threonine-protein kinase 1 (Homo sapiens) (UniProt Q9BUB5); test: Inhibition of MKNK1 (unknown origin) at 1 uM by mobility shift microfluidics platform based assay relative to control
Sequence of MAP kinase-interacting serine/threonine-protein kinase 1 (Homo sapiens) (Q9BUB5 whole entry, looked up): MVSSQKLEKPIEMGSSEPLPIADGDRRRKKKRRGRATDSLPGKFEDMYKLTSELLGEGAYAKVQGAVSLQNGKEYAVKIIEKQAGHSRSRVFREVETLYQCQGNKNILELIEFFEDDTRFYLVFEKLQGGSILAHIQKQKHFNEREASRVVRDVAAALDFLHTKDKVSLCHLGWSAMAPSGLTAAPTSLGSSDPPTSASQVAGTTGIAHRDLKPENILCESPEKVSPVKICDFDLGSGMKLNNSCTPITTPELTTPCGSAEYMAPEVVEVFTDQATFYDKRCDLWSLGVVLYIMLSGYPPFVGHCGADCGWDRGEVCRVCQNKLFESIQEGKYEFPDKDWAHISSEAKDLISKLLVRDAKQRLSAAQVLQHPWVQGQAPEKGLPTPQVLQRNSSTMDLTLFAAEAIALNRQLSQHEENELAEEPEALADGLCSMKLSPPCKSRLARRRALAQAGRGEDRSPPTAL

[27] = molecular target: cGMP-dependent protein kinase 2 (Homo sapiens) (UniProt Q13237); test: Inhibition of PRKG2 (unknown origin) at 1 uM by mobility shift microfluidics platform based assay relative to control
[28] = molecular target: RAC-gamma serine/threonine-protein kinase (Homo sapiens) (UniProt Q9Y243); test: Inhibition of AKT3 (unknown origin) at 1 uM by mobility shift microfluidics platform based assay relative to control
[29] = molecular target: Serine/threonine-protein kinase 38-like (Homo sapiens) (UniProt Q9Y2H1); test: Inhibition of NDR2 (unknown origin) at 1 uM by mobility shift microfluidics platform based assay relative to control
[30] = molecular target: Tyrosine-protein kinase Fgr (Homo sapiens) (UniProt P09769); test: Inhibition of FGR (unknown origin) at 1 uM by mobility shift microfluidics platform based assay relative to control
Sequence of Tyrosine-protein kinase Fgr (Homo sapiens) (P09769 2-529 limits assumed): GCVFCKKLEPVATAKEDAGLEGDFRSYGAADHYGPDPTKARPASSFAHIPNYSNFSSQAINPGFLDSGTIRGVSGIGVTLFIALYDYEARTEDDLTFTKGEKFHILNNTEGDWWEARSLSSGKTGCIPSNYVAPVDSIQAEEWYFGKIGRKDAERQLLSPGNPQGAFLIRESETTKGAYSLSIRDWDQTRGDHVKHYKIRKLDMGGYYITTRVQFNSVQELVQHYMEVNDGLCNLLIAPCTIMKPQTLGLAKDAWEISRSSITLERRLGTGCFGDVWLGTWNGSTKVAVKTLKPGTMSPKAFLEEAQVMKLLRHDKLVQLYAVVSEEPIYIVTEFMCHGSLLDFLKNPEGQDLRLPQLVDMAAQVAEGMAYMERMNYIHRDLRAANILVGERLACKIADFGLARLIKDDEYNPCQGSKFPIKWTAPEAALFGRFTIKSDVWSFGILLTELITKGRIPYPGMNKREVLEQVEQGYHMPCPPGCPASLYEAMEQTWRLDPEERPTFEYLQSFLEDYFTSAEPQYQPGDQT

[31] = molecular target: Serine/threonine-protein kinase Sgk3 (Homo sapiens) (UniProt Q96BR1); test: Inhibition of SGK3 (unknown origin) at 1 uM by mobility shift microfluidics platform based assay relative to control
[32] = molecular target: Tyrosine-protein kinase ITK/TSK (Homo sapiens) (UniProt Q08881); test: Inhibition of ITK (unknown origin) at 1 uM by mobility shift microfluidics platform based assay relative to control
[33] = molecular target: Protein kinase C beta type (Homo sapiens) (UniProt P05771); test: Inhibition of PKC-beta1 (unknown origin) at 1 uM by mobility shift microfluidics platform based assay relative to control

| Compound | inhibition [1] | inhibition [2] | inhibition [3] | Papp B→A [4] | inhibition [5] | inhibition [6] | inhibition [7] | IC50 [8] | inhibition [9] | inhibition [10] | inhibition [11] | inhibition [12] | inhibition [13] | inhibition [14] | inhibition [15] | inhibition [16] | inhibition [17] | inhibition [18] | inhibition [19] | inhibition [20] | also measured |
| --- | --- | --- | --- | --- | --- | --- | --- | --- | --- | --- | --- | --- | --- | --- | --- | --- | --- | --- | --- | --- | --- |
| CC(C)n1nc(C#Cc2cccc3cc(-c4cccc(C(F)(F)F)c4)ncc23)c2c(N)ncnc21 | 18% | 2% | 0% | 2.6 ×10⁻⁶ cm/s | 1% | 7% | -1% | 14 nM | 10% | 8% | 2% | 87% | 3% | 29% | 24% | -2% | 6% | -2% | 10% | 61% | inhibition [21]: 14%; inhibition [22]: 1%; inhibition [23]: 94%; inhibition [24]: 96%; inhibition [25]: -3%; inhibition [26]: 2%; inhibition [27]: 9%; inhibition [28]: 3%; inhibition [29]: -1%; inhibition [30]: 71%; inhibition [31]: -3%; inhibition [32]: 10%; inhibition [33]: 2% |
| CC(C)n1nc(C#Cc2cccc(NC(=O)c3cccc(C(F)(F)F)c3)c2)c2c(N)ncnc21 | 95% | 22% | -1% | 1 ×10⁻⁶ cm/s | 2% | 43% | -4% | 2 nM | -3% | 26% | -3% | 99% | 77% | 90% | 67% | 5% | 11% | -3% | 30% | 96% | inhibition [21]: 59%; inhibition [22]: 1%; inhibition [23]: 99%; inhibition [24]: 98%; inhibition [25]: 26%; inhibition [26]: 0%; inhibition [27]: 24%; inhibition [28]: 2%; inhibition [29]: 1%; inhibition [30]: 99%; inhibition [31]: -2%; inhibition [32]: 23%; inhibition [33]: -3% |

From ChEMBL document CHEMBL4229333, “Effects of rigidity on the selectivity of protein kinase inhibitors” (Eur J Med Chem, 2018)
